# Most compounds without a hit are left out; they make up all but 2.2% or so of the library.
# IMP-1 inh-1: blocks Pseudomonas aeruginosa IMP-1 metallo-beta-lactamase | purified IMP-1, nitrocefin hydrolysis, epi-absorbance fluorescence | inhibition, % at 5.6 µM | hit rate 0.45% among 290,000;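 active = inhibition above the mean plus 3 SD of all compounds in the same screening run, cut at about 4.5% in these data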;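 also: 0% = IMP-1 with DMSO and 100% = DMSO wells lacking enzyme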
#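 assay system = purified recombinant IMP-1 metallo-beta-lactamase enzyme | schedule = 15 min preincubation plus 25 min reaction at 25 °C | signal = Epi-absorbance fluorescence, 480 nm excitation, 530 nm emission | read-out basis = percent inhibition from optical density relative to buffer-blank wells | controls = IMP-1 with DMSO as 0%, enzyme-free DMSO as 100%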
# CR mimetic SO: lowers age-related superoxide in aged yeast cells | superoxide response (% of plate mean), % at 10 µM | S. cerevisiae aged cells, superoxide DHE fluorescence; stronger effect = lower value | hit rate 0.18% among 330,000;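 active = superoxide response under a set limit, about three screen SD below normal, cut at about 65% in these data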;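 also: yeast aged for seven days with compound at 30 °C before DHE staining; 100% = average MFI of all compound-treated wells on the plate with controls excluded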
# PvdQ acylase: P. aeruginosa PvdQ acylase inhibition; inhibition, % at 10 µM; AID 488965; purified PvdQ acylase, fluorescence plate reader; hit rate 0.063% among 340,000; in the data active = inhibition above about 30%, passing the limit was not always enough;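 also: 0% = vehicle neutral wells and 100% = reference inhibitor wells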
# PHOSPHO1 block: blocks human PHOSPHO1 phosphatase activity; recombinant PHOSPHO1, absorbance phosphatase assay; hit rate 1.1% among 290,000; inhibition, % at 13.3 µM; Q8TCT1; in the data active = inhibition above about 60%
# Target sequence (Q8TCT1 whole entry, looked up): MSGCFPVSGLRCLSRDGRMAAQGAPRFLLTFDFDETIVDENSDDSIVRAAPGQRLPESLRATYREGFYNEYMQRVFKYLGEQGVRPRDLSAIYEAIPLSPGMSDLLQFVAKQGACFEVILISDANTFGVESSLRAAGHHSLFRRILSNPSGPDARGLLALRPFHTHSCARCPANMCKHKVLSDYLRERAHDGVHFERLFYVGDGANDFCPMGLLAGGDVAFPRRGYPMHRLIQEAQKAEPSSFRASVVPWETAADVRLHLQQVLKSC
# VIM-2 inhibitor: blocks Pseudomonas aeruginosa VIM-2 metallo-beta-lactamase; hit rate 0.89% among 290,000; purified VIM-2, nitrocefin hydrolysis, epi-absorbance fluorescence; inhibition, % at 5.6 µM;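 active = inhibition above the mean of all tested compounds plus 3 SD, cutoff set per screening run, cut at about 7.5% in these data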;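 also: red hydrolysis product quenches plate fluorescence so inhibitors raise well fluorescence; 0% = enzyme with DMSO and 100% = DMSO without enzyme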
# IMP-1 inh-2: IMP-1 inhibition, counter-screen for VIM-2 inhibitors. shares compounds with VIM-2 inhibitor. purified IMP-1, nitrocefin hydrolysis, epi-absorbance fluorescence. inhibition, % at 5.6 µM. 1,300 tested, under 10 active. AID 1856; call rule not given here;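 also: 0% = enzyme with vehicle and 100% = vehicle without enzyme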
# VIM-2 FRET ctr: inhibits VIM-2 in FRET assay to exclude epi-absorbance artifacts; hit rate 23% among 1,300; purified VIM-2, CCF2 FRET substrate hydrolysis; inhibition, % at 5.6 µM; AID 1857; shares compounds with VIM-2 inhibitor;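 active = inhibition above the mean of all tested compounds plus 3 SD, cut at about 19% in these data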;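 also: 0% = VIM-2 plus DMSO and 100% = no enzyme wells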
# TEM-1 counter: blocks E. coli TEM-1 beta-lactamase in VIM-2 selectivity screen | shares compounds with VIM-2 inhibitor | Purified TEM-1, nitrocefin hydrolysis, epi-absorbance fluorescence | inhibition, % at 5.6 µM | hit rate 3% among 1,300 | AID 1866;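 active = inhibition above that campaign's mean inhibition plus 3 SD, cut at about 0.46% in these data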;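 also: 0% = TEM-1 with DMSO and 100% = TEM-1 with 100 µM potassium clavulanate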
# Target sequence (P62593 whole entry, looked up): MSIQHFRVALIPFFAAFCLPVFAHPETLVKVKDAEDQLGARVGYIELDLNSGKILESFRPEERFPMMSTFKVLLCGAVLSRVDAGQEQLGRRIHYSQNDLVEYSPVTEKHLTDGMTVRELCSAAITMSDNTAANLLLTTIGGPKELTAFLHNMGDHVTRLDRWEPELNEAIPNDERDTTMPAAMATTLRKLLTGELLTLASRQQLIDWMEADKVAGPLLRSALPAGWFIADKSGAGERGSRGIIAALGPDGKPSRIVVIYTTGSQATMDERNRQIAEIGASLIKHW
# VIM-2 confirm 2: confirmation of P. aeruginosa VIM-2 metallo-beta-lactamase inhibitors. inhibition, % at 5.6 µM. hit rate 96% among 1,300. shares compounds with VIM-2 inhibitor. purified VIM-2, nitrocefin hydrolysis, epi-absorbance;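 active = inhibition of the VIM-2 beta-lactamase enzyme above about 11% from the earlier first-round screen, limit read from the data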;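 also: 0% = VIM-2 with DMSO and 100% = buffer wells without enzyme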
# An asterisk follows results filed as active; i = inactive; / = no result given.
SMILES,IMP-1 inh-1,CR mimetic SO,PvdQ acylase,PHOSPHO1 block,VIM-2 inhibitor,IMP-1 inh-2,VIM-2 FRET ctr,TEM-1 counter,VIM-2 confirm 2
CCOC(=O)c1c(C)oc2c1cc(O)c1ccccc12,-0.9,93.6,12.8,-137.0,4.1,/,/,/,/
CCOC(=O)c1sc(NC(=O)CCN2CCN(CC)CC2)c(C(=O)OCC)c1C,0.1,95.2,-6.3,20.1,13.7*,-3.6,0.4,-4.6,26.6*
COc1ccc(C(=O)NCCCn2ccnc2)cc1,-1.6,104.1,-8.6,-5.5,-0.7,/,/,/,/
O=C(Cc1ccccc1[N+](=O)[O-])NCC(=O)c1ccc2c(c1)OCO2,/,/,-7.6,/,/,/,/,/,/
Cc1ccc(S(=O)(=O)N2Cc3ccccc3CC2C(=O)NC(C)(C)C)cc1 (configuration not stated),-3.2,109.1,-1.6,/,-1.4,/,/,/,/
O=C(O)c1cccc(NC(=S)N/N=C/c2ccccc2OCc2cccc(Br)c2)c1,-3.9,/,-7.1,-6.2,73.9*,-3.0,65.4*,-8.6,39.8*
COC(=O)c1ccc(COc2ccccc2/C=N/Nc2cccc(C(=O)O)c2)cc1,-4.1,/,-11.7,1.4,-1.5,/,/,/,/
CC(=O)Oc1cccc(/C=c2\sc3nc(-c4ccco4)nn3c2=O)c1,-1.0,78.3,-15.5,24.2,-1.4,/,/,/,/
Cc1nc2ccccc2c2oc(C(=O)NCCN3CCN(C)CC3)cc12,-5.6,99.4,-2.5,-2.3,41.8*,-4.1,0.8,-8.4,53.4*
Cc1nc2cc(-c3ccc(Cl)cc3)nn2c(NCCN(C)C)c1C,-2.8,77.7,0.0,32.8,18.6*,-1.7,-3.5,-7.0,44.4*
O=c1c2ccccc2nnn1Cc1cccc2ccccc12,-3.1,101.8,-13.5,37.0,-2.1,/,/,/,/
CCOc1ccc(N(CC(=O)Nc2cc(Cl)ccc2C)S(C)(=O)=O)cc1,-3.3,98.1,-16.6,8.5,-3.2,/,/,/,/
CCOc1ccccc1C(=O)NC(C)c1ccc(-n2ccnc2)cc1 (configuration not stated),-4.2,105.2,-7.9,38.3,26.1*,-4.2,8.2,-7.1,33.6*
CCOc1cc(C(=O)OC(C(=O)NC(=O)NC)c2ccccc2)ccc1OCC(=O)N1CCOCC1 (configuration not stated),/,127.7,-7.8,/,/,/,/,/,/
COc1ccc(Nc2c3c(nc4ccccc24)CCCC3)cc1OC,-3.3,137.1,-2.3,-3.0,16.1*,-2.8,-1.3,-6.8,29.7*
OCCN1CCN(C(=S)c2ccc(Cl)cc2)CC1,-1.1,105.9,6.8,31.3,-2.5,/,/,/,/
Cc1ccc(-c2csc(NC(=O)CCNC(=O)c3ccc(Cl)cc3)n2)cc1,0.0,99.3,-9.7,42.1,1.1,/,/,/,/
Cc1ccc(-c2nc3ccc(Cl)cc3c(=O)n2O)cc1,-2.6,124.8,1.1,15.9,-3.4,/,/,/,/
Cc1nc(NCCCn2ccnc2)c2ccccc2n1,-1.5,116.0,-1.6,-1.3,19.9*,-3.7,-1.2,-6.1,35.4*
CCOC(=O)C(Cc1cc(N)c(Oc2ccc(OC)cc2)c(N)c1)NC(C)=O (configuration not stated),/,/,-26.1,/,/,/,/,/,/
CC(=O)c1cccc(Nc2nc3ccccc3n3cnnc23)c1,-2.8,118.5,-17.1,11.4,13.5*,-1.8,-3.5,-3.3,25.5*
CN1CCN(C(=O)CSc2nc3c(c(=O)n(C)c(=O)n3C)n2C)CC1,-1.9,98.7,-1.5,28.0,75.5*,-3.6,1.9,-7.2,78.7*
O=C1C(=O)N(Cc2cccnc2)C(c2ccccn2)/C1=C(/O)c1ccccc1 (configuration not stated),-0.1,111.5,-10.2,-8.5,44.3*,-3.6,61.7*,-3.8,50.4*
CCCCN(CC)CCCNC(=O)C1CCN(c2ncnc3c2sc2cccc(F)c23)CC1,0.8,84.4,-9.0,-25.8,29.9*,0.3,3.8,-5.7,37.8*
COCCSc1ccccc1C(=O)N1CCN(c2ccccc2)CC1,-2.3,105.9,-6.1,47.1,-2.0,/,/,/,/
SMILES,IMP-1 inh-1,CR mimetic SO,PvdQ acylase,PHOSPHO1 block,VIM-2 inhibitor,IMP-1 inh-2,VIM-2 FRET ctr,TEM-1 counter,VIM-2 confirm 2
CC(C)(C)N1C(=O)[C@H]2[C@@H](c3ccc(Br)cc3)N3C(=O)N(c4cccc(Cl)c4)C(=O)[C@@]3(Cc3ccccc3)[C@H]2C1=O,/,91.0,-8.8,/,/,/,/,/,/
CC(O)CNc1ccc(-c2n[nH]c(=O)c3ccccc23)cc1[N+](=O)[O-] (configuration not stated),-2.9,96.0,3.2,20.3,20.0*,-3.2,-3.0,-6.8,34.3*
CSc1ccc(S(=O)(=O)N2CCC(C(=O)NCC3CCCO3)CC2)cc1 (configuration not stated),-0.4,103.3,-13.2,15.0,-0.2,/,/,/,/
COc1ccc(Cl)c2c1[nH]c1nc(SCc3ccccn3)nnc12,1.3,90.1,-7.8,-12.2,13.4*,-2.9,2.2,-8.2,21.5*
CN(C)S(=O)(=O)c1ccc(NC(=O)COc2cccc3c2OC(C)(C)C3)cc1,/,/,-8.8,/,/,/,/,/,/
O=c1cc(-c2cc3ccccc3o2)c2cc(O)ccc2o1,-1.8,104.6,-6.3,10.6,-1.0,/,/,/,/
Cc1cc(OCC(=O)NCCCn2ccnc2)c2c(C)cc(=O)oc2c1,-1.8,81.5,-11.6,49.0,28.1*,-3.9,-2.6,-4.9,35.5*
O=C1N=C(c2ccccc2)C(c2ccccc2)N1 (configuration not stated),-2.5,98.8,-15.6,21.0,15.3*,-2.3,-4.8,-5.5,50.6*
Cc1ccc2nc(C)cc(NCCO)c2c1,-0.2,95.6,-11.4,-3.3,-0.3,/,/,/,/
CCCC(=O)Nc1ccc(S(=O)(=O)N2CCCC2)cc1,-0.3,106.1,-0.3,7.8,-1.8,/,/,/,/
Cc1nn(CCc2n[nH]c(=S)n2-c2cccc(Cl)c2)c(C)c1[N+](=O)[O-],-5.9,93.0,-9.6,92.7*,17.2*,-2.5,47.8*,-6.5,29.9*
Cn1nc(-c2ccc(N3CCN(CCO)CC3)c([N+](=O)[O-])c2)c2ccccc2c1=O,-3.0,102.6,-8.3,3.4,81.6*,-2.6,-1.1,-7.3,88.7*
CCn1nnnc1SCC(=O)N(C)C1CCS(=O)(=O)C1 (configuration not stated),/,92.3,-16.4,/,/,/,/,/,/
CCN(CC)S(=O)(=O)c1ccc(NC2=NS(=O)(=O)c3ccccc32)cc1,-2.6,96.7,-7.3,1.7,-1.4,/,/,/,/
CCOC(=O)c1c(C2CC2)csc1NC(=O)COC(=O)CCS(=O)(=O)c1ccc(C)cc1,0.6,97.2,-11.1,-3.4,0.4,/,/,/,/
Fc1ccccc1-c1n[nH]c(=S)n1Cc1ccccc1,-4.5,i,1.7,-29.1,28.2*,-4.0,49.7*,-8.2,33.8*
CCOC(=O)N=S(N)(=O)c1ccccc1 (configuration not stated),-1.8,103.1,-9.2,-5.8,23.1*,-1.9,51.0*,-5.0,33.9*
O=Nc1c2nc3ccccc3n(O)c-2c2ccccc12,-4.5,106.2,-54.4,18.2,16.1*,-3.8,-1.1,-5.0,27.1*
Cc1cccc(-n2c(C)n[nH]c2=S)c1C,-3.5,114.2,-5.6,-17.0,12.2*,-3.6,39.9*,-6.0,23.5*

# Screening data from PubChem BioAssay.
